Screens from PubChem BioAssay.
DNMT1 block: inhibitors of human DNMT1. P26358. DNMT1 molecular beacon, Hinp1I cleavage, fluorescence. inhibition (reported as % activation of signal), % at 10 µM. 360,000 compounds, 0.83% hits. AID 588458; in the data active = inhibition above about 50%
Rpn11 inh: Rpn11 (human) deubiquitinase inhibition; 360,000 compounds, 0.59% hits; human 26S proteasome, Ub4-pepOG fluorescence polarization; 20S core pre-blocked with epoxomicin; inhibition, % at 20 µM;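 active = inhibition at 20 µM, scaled to each plate's controls, above about 33%, limit read from the data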
STEP block: inhibitors of human striatal-enriched phosphatase STEP; P54829; recombinant STEP, OMFP fluorogenic substrate, fluorescence; inhibition, % at 20 µM; 360,000 compounds, 0.25% hits;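 active = inhibition at 20 µM, scaled per plate between control wells, above about 37%, limit read from the data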;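 also: 0% = DMSO with enzyme and substrate and 100% = substrate only without enzyme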
Target sequence (P54829 whole entry, looked up): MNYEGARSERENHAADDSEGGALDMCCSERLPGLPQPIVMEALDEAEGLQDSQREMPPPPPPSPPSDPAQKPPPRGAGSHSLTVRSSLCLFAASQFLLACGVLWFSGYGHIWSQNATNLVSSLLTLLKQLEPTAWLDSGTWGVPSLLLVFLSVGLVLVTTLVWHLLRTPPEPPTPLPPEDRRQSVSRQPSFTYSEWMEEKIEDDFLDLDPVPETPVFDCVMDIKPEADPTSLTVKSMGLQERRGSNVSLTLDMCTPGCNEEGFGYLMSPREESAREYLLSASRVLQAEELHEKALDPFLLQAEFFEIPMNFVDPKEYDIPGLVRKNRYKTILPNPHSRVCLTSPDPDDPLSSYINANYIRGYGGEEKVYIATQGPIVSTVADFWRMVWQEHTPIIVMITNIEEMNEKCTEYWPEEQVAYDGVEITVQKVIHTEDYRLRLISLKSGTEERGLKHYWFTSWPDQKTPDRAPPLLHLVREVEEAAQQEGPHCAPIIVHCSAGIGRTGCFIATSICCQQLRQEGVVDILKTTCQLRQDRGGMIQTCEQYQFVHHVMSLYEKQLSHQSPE
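Measure: Control-normalized % inhibition with plate pattern correction | Test system: STEP phosphatase, cell-free reaction | Medium: pH 6.0 Bis-Tris with DTT and Tween 20 | Technique: Fluorescence, 480/540 nm | Times: Reaction 20 min, ambient temperature | Doses: Single compound dose of 20 µM, 1% DMSO final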
Scp1 inh: Scp-1 (human) phosphatase inhibition. inhibition, % at 20 µM. Recombinant Scp1, phosphopeptide, malachite green phosphate absorbance. 340,000 compounds, 0.88% hits. Q9GZU7;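 active = inhibition above about 50% at 20 µM, limit read from the data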;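 also: plate controls were DMSO wells with enzyme for no effect and wells lacking enzyme for full effect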
Target sequence (Q9GZU7 76-261 limits assumed): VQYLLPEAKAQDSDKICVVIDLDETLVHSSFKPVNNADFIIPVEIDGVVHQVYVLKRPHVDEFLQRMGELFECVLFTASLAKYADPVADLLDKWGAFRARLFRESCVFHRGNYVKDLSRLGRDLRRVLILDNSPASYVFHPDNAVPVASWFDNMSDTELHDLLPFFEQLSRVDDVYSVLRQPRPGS
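System: SCP-1 catalytic domain; Reagent: Phospho 17-mer peptide substrate; Doses: one concentration, 20 µM, with 1.0% DMSO; Incubation: 45 min room-temperature reaction, 5 min colour, 30 min stabiliser; Signal: Phosphate-binding colour reagent, absorbance read at 630 nm.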
LMPTP inh: blocks human LMPTP phosphatase. P24666. recombinant LMPTP-A, OMFP fluorogenic substrate, fluorescence intensity. inhibition, % at 20 µM. 360,000 compounds, 0.22% hits;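 active = compounds that cut the enzyme signal by at least half of the control window in the single-dose screen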;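 also: plate controls were DMSO wells with enzyme plus substrate for no effect and substrate without enzyme for full effect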
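Test system: LMPTP-A phosphatase enzyme; input: 0.625 nM LMPTP-A final; reagent: OMFP substrate, 400 µM final; compound dosing: 20 µM single dose, 3% DMSO; incubation: 50 min dark incubation at room temperature; measured by: endpoint fluorescence intensity from OMFP dephosphorylation; measure: % inhibition relative to no-enzyme and uninhibited control wells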
SUMO1-SIM PPI: modulators of human SUMO1-mediated protein-protein interactions; inhibition, % at 20 µM; 360,000 compounds, 0.33% hits; P63165; AID 602429; SUMO1 binding to a labelled peptide, TR-FRET, 1 h; in the data active = inhibition above about 37%
Scp-1 conf: Scp-1 (human) inhibition, single-dose confirmed. shares compounds with Scp1 inh. 2,500 compounds, 61% hits. AID 540281. inhibition, % at 20 µM. recombinant SCP-1 catalytic domain, phosphate release, malachite green absorbance;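 also: plate controls were DMSO with enzyme for no effect and buffer wells lacking enzyme for full effect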
Scp-1 MG ctr: counter-screen for Scp-1 inhibitors: colorimetric interference; shares compounds with Scp1 inh; Colorimetric interference counterscreen, malachite green absorbance 630 nm; 2,500 tested, under 10 active; AID 540313; apparent inhibition (interference), % at 20 µM;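 also: compounds added after enzyme reaction finished so only phosphate colour detection is probed; plate controls were DMSO wells with completed Scp-1 reaction for no effect and substrate wells lacking enzyme for full effect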
Scp-1 Tm shift: Scp-1 (human) binding by thermal shift. AID 540329. shares compounds with Scp1 inh. Recombinant SCP1, Sypro Orange thermal shift Tm. 1,500 compounds, 25% hits. thermal shift relative to vanadate control, % at 40 µM;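 active = substances whose mean melting-temperature shift, as a percentage of the reference inhibitor's shift, reaches about 5.3%, limit read from the data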;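 also: 0% = Tm of DMSO wells and 100% = Tm with sodium orthovanadate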
* hit, by the source's call; / = no result shown. Sampled rows, rich in hits. Any-hit rate of the full collection: about 2.3%.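 The calls were made as follows, unless noted: active = inhibition of at least 30% at 20 µM; inactive = the rest.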

SMILES	DNMT1 block	Rpn11 inh	STEP block	Scp1 inh	LMPTP inh	SUMO1-SIM PPI	Scp-1 conf	Scp-1 MG ctr	Scp-1 Tm shift
O=C(Nc1ccc([N+](=O)[O-])cc1Br)c1cc2ccccc2nc1Cl	32.1	-2.2	-1.8	-4.0	2.7	7.8	/	/	/
O=[N+]([O-])c1cccc(-c2csc(N/N=C/c3cccc(O)c3)n2)c1	36.0	-4.2	6.3	72.0*	5.4	-8.1	51.3*	-12.6	19.1*
COc1ccc(N2CC(C(=O)N[C@@H](CC(C)C)C(=O)NC3CCCC3)CC2=O)cc1 (some centres not stated)	0.1	-0.7	-1.9	-9.6	-0.2	-3.5	/	/	/
O=C(N/N=C/c1ccccn1)c1cccc([N+](=O)[O-])c1	0.0	7.8	-1.4	-1.3	-1.0	-17.1	/	/	/
CC(=O)c1ccc(-c2cnc3c(NC=O)cc(-c4ccccc4Oc4ccccc4)cn23)cc1	-11.4	16.7	0.4	/	2.3	-3.2	/	/	/
CC(NC(=O)COC(=O)c1cccc(S(=O)(=O)N2CCCC2)c1)c1ccccc1 (configuration not stated)	0.5	-6.2	-1.2	53.0*	-1.6	-1.3	-12.6	-17.0	/
CC1=NNC(=O)C1CCC(=O)N/N=C/c1ccco1 (configuration not stated)	-2.9	-2.8	-4.2	-4.2	-1.6	-3.9	46.4*	-13.7	-21.2
CN(CC(=O)Nc1ccccc1Cl)C(=O)CCc1nc2ccccc2c(=O)[nH]1	2.7	-2.2	-4.2	3.4	-0.3	3.8	/	/	/
CCn1nc(NC(=O)c2ccncc2)c2cc3cccc(C)c3nc21	-1.8	3.2	0.7	-9.8	2.4	-8.2	/	/	/
O=C(CSc1nnc2ccccn12)NC(=O)c1ccccc1Cl	43.2	-7.4	21.3	66.3*	8.5	-3.5	51.0*	-14.7	-3.4
Cc1cc(C)c2c(=O)[nH]c(SCC(=O)NCCc3ccccc3)nc2n1	1.2	-7.2	-0.3	67.5*	-2.2	3.0	-12.0	-12.3	/
Nc1nc(=O)n(C2CC(O)C(CO)O2)cc1F (configuration not stated)	-30.3	0.1	0.0	-0.3	0.4	-2.4	-2.7	-7.6	/
CCN1CCCc2cc(CN(CCN3CCOCC3)C(=S)Nc3cccc(OC)c3)ccc21	-2.3	-1.5	5.9	1.9	-0.5	-2.6	/	/	/
O=[N+]([O-])c1ccc(C(O)CSC(=S)N2CCCCC2)cc1 (configuration not stated)	-1.0	5.1	-0.4	-12.1	0.8	-20.0	/	/	/
C[C@H](CO)N1C[C@H](C)[C@@H](CN(C)Cc2ccc(C(=O)O)cc2)Oc2c(NS(=O)(=O)c3cn(C)cn3)cccc2C1=O	6.4	-9.8	-1.5	61.6*	-1.9	3.4	4.8	-4.0	/
O=C(OCc1ccccc1)N(CCCCN(CCCNCc1ccccc1)C(=O)OCc1ccccc1)CCCNCc1ccccc1	-10.9	-7.3	2.2	32.8	4.4	-116.3	/	/	/
Cc1c(NC(=O)c2cnc(Cl)c(Cl)c2)c(=O)n(-c2ccccc2)n1C	-0.8	2.6	-1.0	-5.3	-1.1	0.8	/	/	/
CN1CCCN(C(=O)c2cc(-c3ccc(Cl)c(Cl)c3Cl)nc3ccccc23)CC1	-0.1	6.1	-1.8	-5.7	-2.2	8.7	/	/	/
Cc1c(O)cc2c(c1O)C(=O)CC(c1ccc(O)cc1)O2 (configuration not stated)	30.9	-16.1	3.0	58.3*	20.4	0.7	45.3*	-9.3	6.2*
CCOCCCNC(=O)Cn1cc2c(n1)CCCC2	-1.8	5.3	-1.4	75.1*	0.1	-2.6	-3.8	-4.6	/
Cc1ccc(C)c(NC(=O)C2CCCN2S(=O)(=O)c2ccc3c(c2)n(C)c(=O)c(=O)n3C)c1 (configuration not stated)	4.6	-1.5	-0.1	-6.6	-1.0	6.6	-6.2	-10.1	/
C[C@H]1CN([C@@H](C)CO)C(=O)Cc2cc(NS(=O)(=O)c3cn(C)cn3)ccc2O[C@@H]1CN(C)C(=O)Nc1ccc(F)cc1	5.0	-4.9	8.4	73.2*	-1.6	2.0	37.2*	-15.6	-14.0
COc1ccc(OCc2nnc3n2N=C(c2ccc(OC)cc2)CS3)cc1	1.2	5.1	0.4	-0.4	0.4	-1.1	/	/	/
CC(=O)c1sc(C(=O)O)c(-c2ccco2)c1-c1ccco1	37.1	-1.7	14.2	59.1*	0.3	-3.8	31.8*	-10.6	-9.3
CC(=O)Nc1ccc(NC(=O)c2ccc(OCc3c(C)noc3C)cc2)cc1	5.1	-5.6	-3.0	58.7*	0.4	-1.3	-13.2	-17.5	/
SMILES	DNMT1 block	Rpn11 inh	STEP block	Scp1 inh	LMPTP inh	SUMO1-SIM PPI	Scp-1 conf	Scp-1 MG ctr	Scp-1 Tm shift
CCN(CC(=O)NC1CC1)S(=O)(=O)c1ccc(C)cc1	-0.5	-1.7	-2.5	0.4	-5.0	-1.0	/	/	/
O=C(COC(=O)c1ccc(Cl)c(S(=O)(=O)N2CCCCC2)c1)NCc1ccco1	10.6	-4.4	-3.0	71.2*	1.4	7.8	44.6*	-22.2	-10.3
Cc1ccc(-c2cc(C(=O)OCC(=O)N(C)c3c(N)n(Cc4ccccc4)c(=O)[nH]c3=O)c3ccccc3n2)o1	-0.7	-0.8	2.1	-4.2	0.6	-16.7	/	/	/
CCOC(=O)C1(C)CCN1C(=O)c1ccco1 (configuration not stated)	4.6	2.3	2.1	/	0.0	-2.2	/	/	/
COc1ccc(OC)c(/C=N/NC(=O)CC2C(=O)NN=C2C)c1 (configuration not stated)	3.8	-3.5	-1.4	-2.2	-0.1	-7.8	2.0	-6.2	/
CCc1ccc(OCC(=O)NNC(=O)c2ccc(NC(=O)C3CC3)cc2)cc1	16.1	5.8	39.0	51.7*	37.1	18.7	78.2*	-10.7	-24.8
O=C(CSc1ccc(-c2ccccc2)nn1)N1CCCc2ccccc21	1.7	-1.0	2.2	58.3*	1.4	0.5	0.5	-3.2	/
c1cncc(CN=C2Nc3ccccc3CS2)c1	2.6	-0.6	0.5	68.8*	-0.2	3.2	-12.3	-12.3	/
Cc1csc(NC(=O)CSc2sc3c(O)cc(=O)[nH]c3c2C#N)n1	43.2	39.9	31.9	68.0*	20.4	25.2	53.2*	-17.8	12.4*
COc1ccc(OC)c2sc(N(CCN(C)C)C(=O)c3cc(Cl)sc3Cl)nc12	0.3	4.1	-2.8	9.1	8.2	2.6	/	/	/
CC1(C)OC(=O)C(=Cc2ccc(-c3ccc(Cl)c(C(=O)O)c3)o2)C(=O)O1	52.3*	-12.6	8.5	57.0*	1.3	18.3	56.6*	-9.0	-9.5
